The text below walks through data of PMC6595297 (British Journal of Clinical Pharmacology, 2019).

A word on the AUC(0-inf): it is the area under the concentration-time curve extrapolated to infinity. Low values mean less exposure, high ones more exposure. For orientation: AUC(0-t) means exposure summed from dosing to a finite time, without extrapolation to infinity. By Cmax is commonly meant the peak of the concentration-time curve. One may read the clearance as a measure of how efficiently the substance is removed, as volume per time. A lower clearance goes with inefficient removal. In general, half-life refers to how long it takes for the measured level to halve. Low readings indicate rapid decline, high ones slow decline.

Data set [1] in a line: Phase I DDI study: pevonedistat plasma PK alone and with fluconazole. The format is in vivo, human. Summed up: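 Single IV pevonedistat given on day 1 alone and on day 8 with the CYP3A inhibitor. K2EDTA plasma was sampled within 1 h predose, at end of infusion, and at 0.5, 1, 2, 3, 4, 8, 12, 24, 48 and 72 h postdose. Samples were assayed by two GLP-validated LC–MS/MS methods (0.0500–25.0 and 1.00–500 ng mL−1). Noncompartmental PK was used. Day 8/day 1 geometric mean ratios with 90% CIs came from ANOVA (subject random), back-transformed.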

The conditions of data set [2]: estimated across doses and schedules, 1‐h IV infusion; cited from earlier work.
In data set [3] the test system is multidrug resistance protein 1 (MDR1)/P‐glycoprotein (P‐gp). To be noted: in vitro, ref data on file; cited from earlier work.
The mark [4] stands for this setting: Pevonedistat 8 mg m^−2, + fluconazole (day 8) vs alone (day 1), n = 12.
[5] abbreviates: human, plasma, intravenous, 8 mg.

Each structure is given as a SMILES string.

As to `NS(=O)(=O)OC[C@@H]1C[C@@H](n2ccc3c(N[C@H]4CCc5ccccc54)ncnc32)C[C@@H]1O` [Pevonedistat], in data set [1] (setting [4]), the “AUClast, geometric LS mean ratio (test/reference) (90% CI)” value is 110.21 (102.34–118.69) %; the “AUC∞, geometric LS mean ratio (test/reference) (90% CI)” value is listed as 110.66 (102.53–119.43) %; the “C max, geometric LS mean ratio (test/reference) (90% CI)” value is recorded as 98.75 (82.60–118.05) %. In data set [1] (setting [5]), this compound returned an AUC(0-inf) of 450 ng·h/mL, an AUC(0-t) of 445 ng·h/mL and a Cmax of 51.6 ng/mL. In data set [1] (human, plasma, iv, 8 mg), the AUC(0-inf) amounted to 450 ng·h/mL, the peak level (Cmax) was 51.6 ng/mL, the clearance was 528 mL/min and the half-life is 11.1 h. The “AUC∞ geometric mean ratio, presence vs. absence of fluconazole” value in data set [1] (pevonedistat 8 mg m^−2, n = 12) is given as 1.11. The “Mean terminal elimination half‐life (t 1/2)” value in data set [2] was 10 to 11 h. The “Substrate of MDR1/P‐gp” value in data set [3] was “substrate”.
